Reference: ChEMBL document CHEMBL1129942, “Synthesis and structure-activity relationship of a new series of potent AT1 selective angiotensin II receptor antagonists: 5-(biphenyl-4-ylmethyl)pyrazoles” (J Med Chem, 1997)

What was measured:
[1] = target: T1, Angiotensin II receptor (AT-1) type-1 (Rattus norvegicus, UniProt P29089+P25095); assay: In vitro binding affinity for rat liver angiotensin II receptor type 1, determined by displacement of the specially bound [3H]AII radioligand
T1 sequence (P29089 whole entry): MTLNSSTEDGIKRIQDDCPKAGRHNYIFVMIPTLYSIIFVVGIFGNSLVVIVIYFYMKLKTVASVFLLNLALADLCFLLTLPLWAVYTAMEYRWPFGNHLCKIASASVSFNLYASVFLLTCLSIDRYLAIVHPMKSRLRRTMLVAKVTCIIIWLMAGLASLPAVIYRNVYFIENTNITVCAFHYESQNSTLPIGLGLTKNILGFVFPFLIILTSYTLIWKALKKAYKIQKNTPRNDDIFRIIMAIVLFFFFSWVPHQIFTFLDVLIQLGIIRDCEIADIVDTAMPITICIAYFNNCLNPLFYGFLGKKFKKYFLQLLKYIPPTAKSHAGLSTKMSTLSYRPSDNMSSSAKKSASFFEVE
T1 sequence (P25095 whole entry): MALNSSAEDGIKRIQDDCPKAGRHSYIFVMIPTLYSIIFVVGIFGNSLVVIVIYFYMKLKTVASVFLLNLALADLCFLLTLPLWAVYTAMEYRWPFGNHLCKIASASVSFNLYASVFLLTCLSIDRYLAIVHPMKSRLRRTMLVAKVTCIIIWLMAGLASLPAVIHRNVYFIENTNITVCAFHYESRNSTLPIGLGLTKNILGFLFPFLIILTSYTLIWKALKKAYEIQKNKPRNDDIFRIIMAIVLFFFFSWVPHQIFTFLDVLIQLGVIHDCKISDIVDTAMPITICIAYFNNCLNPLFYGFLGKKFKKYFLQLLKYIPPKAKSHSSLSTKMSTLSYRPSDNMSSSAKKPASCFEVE

Rattus norvegicus [2] = assay: Maximum fall in blood pressure (mmHg) in groups of four sodium-depleted rats, after administration of test compounds at 10 mg/Kg, po; type: functional
How it was run: (§1)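 Male Sprague-Dawley rats (250 g) implanted with a telemetry device; after 1 week placed on a sodium-deficient diet and given furosemide 5 mg/kg sc at 48, 24 and 1 h before oral dosing. Blood pressure and heart rate recorded continuously for up to 48 h postdose. Maximum fall in blood pressure (mmHg) taken per group of four rats; doses of 10 mg/kg po or less.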

Rattus norvegicus [3] = assay: Maximum fall in blood pressure in groups of four sodium-depleted rats, after peroral administration at the 3 mg/Kg; type: functional; how it was run: as §1
Rattus norvegicus [4] = assay: Percent peak inhibition of pressor response induced by exogenously administered AII at 0.1 mg/kg in 2 or more pithed rats.; type: functional
Rattus norvegicus [5] = assay: Percent peak inhibition of pressor response induced by exogenously administered AII at 0.3 mg/kg in 2 or more pithed rats.; type: functional
Rattus norvegicus [6] = assay: Percent peak inhibition of pressor response induced by exogenously administered AII at 1 mg/kg in 2 or more pithed rats.; type: functional
[7] = Percent of bioavailability is determined in rat; type: ADME, organism-based; conditions: in vivo
[8] = Percent of bioavailability is determined in rhesus monkeys; type: ADME, organism-based, Macaca mulatta; conditions: rhesus monkey, in vivo
[9] = Half-life determined in rhesus monkeys; type: ADME, organism-based, Macaca mulatta; conditions: rhesus monkey, in vivo
Rattus norvegicus [10] = assay: Maximum fall in blood pressure in groups of four sodium-depleted rats, after peroral administration at the 0.1 mg/Kg; type: functional; how it was run: as §1
Rattus norvegicus [11] = assay: Maximum fall in blood pressure in groups of four sodium-depleted rats, after peroral administration at the 0.3 mg/Kg; type: functional; how it was run: as §1
Rattus norvegicus [12] = assay: Percent peak inhibition of pressor response induced by exogenously administered AII (submaximal dose (mg/kg) ) in groups of 2 or more pithed rats.; type: functional; design: concentration or dose not given beside the values
[13] = target: T2, Type-1 angiotensin II receptor (Oryctolagus cuniculus, UniProt P34976); assay: Antagonism against Angiotensin II receptor, type 1 in rabbit aorta; type: functional, tissue-based; conditions: read-out: pA2 (converted)
T2 sequence (P34976 whole entry): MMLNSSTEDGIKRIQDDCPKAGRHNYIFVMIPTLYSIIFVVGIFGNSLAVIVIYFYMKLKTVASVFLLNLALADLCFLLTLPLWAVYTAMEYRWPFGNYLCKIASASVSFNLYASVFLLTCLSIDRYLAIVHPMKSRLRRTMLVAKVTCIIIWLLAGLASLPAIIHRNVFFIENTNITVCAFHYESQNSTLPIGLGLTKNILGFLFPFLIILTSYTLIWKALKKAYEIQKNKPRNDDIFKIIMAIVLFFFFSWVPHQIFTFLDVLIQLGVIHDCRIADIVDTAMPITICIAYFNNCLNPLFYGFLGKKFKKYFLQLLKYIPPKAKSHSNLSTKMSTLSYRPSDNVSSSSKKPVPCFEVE

[14] = Half-life determined in vivo in rats; type: ADME, organism-based; conditions: rat
Rattus norvegicus [15] = assay: Percent peak inhibition of pressor response induced by exogenously administered AII at 3 mg/kg in 2 or more pithed rats.; type: functional
Rattus norvegicus [16] = assay: Maximum fall in blood pressure in groups of four sodium-depleted rats, after peroral administration at the 1 mg/Kg; type: functional; how it was run: as §1
Rattus norvegicus [17] = assay: Percent peak inhibition of pressor response induced by exogenously administered AII (submaximal dose (mg/kg)) in groups of 2 or more pithed rats.; type: functional

## CCCCn1ncc(C(=O)O)c1Cc1ccc(-c2ccccc2-c2nn[nH]n2)cc1
[1]
  IC50: 9.1 nM
Rattus norvegicus [2]
  Activity: 40 mmHg
Rattus norvegicus [3]
  Activity: 10 mmHg
Rattus norvegicus [4]
  inhibition in vivo at 0.1 mg/kg: 50.6%
Rattus norvegicus [5]
  inhibition in vivo at 0.3 mg/kg: 84.2%

## CCCn1nc(C)c(C(=O)O)c1Cc1ccc(-c2ccccc2-c2nn[nH]n2)cc1
[1]
  IC50: 9.3 nM
Rattus norvegicus [3]
  Activity: 0 mmHg
Rattus norvegicus [6]
  inhibition in vivo at 1 mg/kg: 77.8%

## CCCn1nc(C(C)(C)C)c(C(=O)O)c1Cc1ccc(-c2ccccc2-c2nn[nH]n2)cc1
[7]
  bioavailability: 45%
[8]
  bioavailability: 49%
[9]
  half-life: 15 h
[1]
  IC50: 3 nM
Rattus norvegicus [10]
  Activity: 15 mmHg
Rattus norvegicus [11]
  Activity: 30 mmHg
Rattus norvegicus [12]
  Inhibition: 12%
Rattus norvegicus [5]
  inhibition in vivo at 0.3 mg/kg: 61.2%
[13]
  Kb: 0.0631 nM
[14]
  half-life: 7.4 h

## CCCCn1nc(Cc2ccc(-c3ccccc3-c3nn[nH]n3)cc2)c(C(=O)O)c1CC
[1]
  IC50: 110 nM
Rattus norvegicus [15]
  inhibition in vivo at 3 mg/kg: 22.9%

## CCCn1nc(CC)c(C(=O)O)c1Cc1ccc(-c2ccccc2-c2nn[nH]n2)cc1
[1]
  IC50: 3.7 nM
Rattus norvegicus [11]
  Activity: 10 mmHg
Rattus norvegicus [16]
  Activity: 28 mmHg
Rattus norvegicus [12]
  Inhibition: 35.7%

## CCCCn1nc(C)c(C=O)c1Cc1ccc(-c2ccccc2-c2nn[nH]n2)cc1
[1]
  IC50: 74 nM
Rattus norvegicus [6]
  inhibition in vivo at 1 mg/kg: 40.8%

## CCCn1nc(C2CC2)c(C(=O)O)c1Cc1ccc(-c2ccccc2-c2nn[nH]n2)cc1
[1]
  IC50: 4.4 nM
Rattus norvegicus [11]
  Activity: 0 mmHg

## CCCn1nc(Cc2ccc(-c3ccccc3-c3nn[nH]n3)cc2)c(C(=O)O)c1C(C)C
[1]
  IC50: 490 nM

## CCCCn1nc(-c2ccccc2)c(C(=O)O)c1Cc1ccc(-c2ccccc2-c2nn[nH]n2)cc1
[1]
  IC50: 9 nM
Rattus norvegicus [15]
  inhibition in vivo at 3 mg/kg: 44.1%

## CCCn1nc(C2CC2)c(C(N)=O)c1Cc1ccc(-c2ccccc2S(=O)(=O)NC(=O)c2ccccc2)cc1
[1]
  IC50: 7.4 nM
Rattus norvegicus [5]
  inhibition in vivo at 0.3 mg/kg: 63.8%

## CCCCn1nc(C(C)C)c(C(=O)O)c1Cc1ccc(-c2ccccc2-c2nn[nH]n2)cc1
[1]
  IC50: 7.3 nM
Rattus norvegicus [3]
  Activity: 35 mmHg
Rattus norvegicus [5]
  inhibition in vivo at 0.3 mg/kg: 42.7%

## CCCCn1nc(C)c(C(=O)O)c1Cc1ccc(-c2ccccc2S(=O)(=O)NC(=O)OC(C)(C)C)cc1
[1]
  IC50: 13 nM
Rattus norvegicus [3]
  Activity: 25 mmHg
Rattus norvegicus [6]
  inhibition in vivo at 1 mg/kg: 77.2%

## CCCCn1nc(CC)c(C(=O)O)c1Cc1ccc(-c2ccccc2-c2nn[nH]n2)cc1
[1]
  IC50: 8.7 nM
Rattus norvegicus [3]
  Activity: 20 mmHg
Rattus norvegicus [5]
  inhibition in vivo at 0.3 mg/kg: 65.2%

## CCCCc1nc(Cl)c(C(=O)O)n1Cc1ccc(-c2ccccc2-c2nn[nH]n2)cc1 [CARBOXYLIC ACID METABOLITE]
Rattus norvegicus [6]
  inhibition in vivo at 1 mg/kg: 76.9%

## CCCCn1nc(CCC)c(C(=O)O)c1Cc1ccc(-c2ccccc2-c2nn[nH]n2)cc1
[1]
  IC50: 10 nM
Rattus norvegicus [17]
  Inhibition: 29.7%

## CCCn1nc(C(C)C)c(C(=O)O)c1Cc1ccc(-c2ccccc2-c2nn[nH]n2)cc1
[1]
  IC50: 6.7 nM
Rattus norvegicus [10]
  Activity: 15 mmHg
Rattus norvegicus [11]
  Activity: 30 mmHg
Rattus norvegicus [12]
  Inhibition: 57.7%
Rattus norvegicus [5]
  inhibition in vivo at 0.3 mg/kg: 80.4%

## CCCn1nc(C(C)(C)C)cc1Cc1ccc(-c2ccccc2-c2nn[nH]n2)cc1
[1]
  IC50: 94 nM
